# According to ChEMBL document CHEMBL6153131, “Rational Design and Optimization of a Potent IDO1 Proteolysis Targeting Chimera (PROTAC)” (J Med Chem, 2025):
# The source made the active and inactive calls. The rule behind the calls is not given here.
# Tests used:
# [1] = tested on: U-87MG ATCC; test: Inhibition of kynurenine production in human U87 cells overexpressing GFP-fused IDO1 cells pretreated with IFN-gamma for 24 hrs followed by compound addition and measured after 24 hrs by Ehrlich's reagent based analysis; assay type: functional, cell-based; conditions: dose 50-100 nM
# [2] = molecular target: T1, Protein cereblon/Indoleamine 2,3-dioxygenase 1 (Homo sapiens, UniProt P14902+Q96SW2); test: PROTAC activity at CRBN/IDO1 in human GBM43 cell assessed as induction of IDO1 degradation at 1 uM pretreated with IFN-gamma for 24 hrs followed by compound addition and measured after 24 hrs by Western blotting analysis (reference value: 100%); assay type: cell-based
# Procedure, shortened: (§1)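 GBM43 patient-derived cells given an extended dose range of PROTAC for 24 h. Protein analysed by Western blot for IDO1, and IFNγ-induced IDO1 normalised to untreated samples. n = 3 independent experiments; data as mean ± SEM.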
# Target sequence in this assay (P14902 whole entry, looked up): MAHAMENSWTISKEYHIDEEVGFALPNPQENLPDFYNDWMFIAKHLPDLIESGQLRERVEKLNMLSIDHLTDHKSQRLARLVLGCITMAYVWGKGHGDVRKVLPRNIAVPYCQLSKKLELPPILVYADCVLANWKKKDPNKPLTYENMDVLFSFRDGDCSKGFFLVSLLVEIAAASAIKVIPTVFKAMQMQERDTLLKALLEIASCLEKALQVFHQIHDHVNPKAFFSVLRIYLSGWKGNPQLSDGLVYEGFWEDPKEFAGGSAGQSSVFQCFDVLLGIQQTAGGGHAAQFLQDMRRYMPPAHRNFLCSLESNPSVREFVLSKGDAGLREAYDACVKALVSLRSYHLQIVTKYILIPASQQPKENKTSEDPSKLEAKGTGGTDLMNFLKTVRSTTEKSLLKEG
# Target sequence in this assay (Q96SW2 whole entry, looked up): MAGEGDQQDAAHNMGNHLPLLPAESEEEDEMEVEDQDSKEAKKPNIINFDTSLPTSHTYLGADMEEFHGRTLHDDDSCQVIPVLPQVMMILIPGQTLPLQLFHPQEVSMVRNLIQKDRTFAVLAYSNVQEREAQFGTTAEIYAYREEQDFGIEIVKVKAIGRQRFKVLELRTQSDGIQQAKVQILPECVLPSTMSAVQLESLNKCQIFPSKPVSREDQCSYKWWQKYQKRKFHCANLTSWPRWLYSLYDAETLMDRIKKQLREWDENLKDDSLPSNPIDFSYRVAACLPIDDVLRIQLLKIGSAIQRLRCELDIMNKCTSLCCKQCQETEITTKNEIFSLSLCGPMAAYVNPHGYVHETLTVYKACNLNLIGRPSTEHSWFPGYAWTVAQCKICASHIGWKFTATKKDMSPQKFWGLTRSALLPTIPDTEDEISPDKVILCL
# [3] = tested on: PDX-38; test: Inhibition of kynurenine production in human PDX-38 cells pretreated with IFN-gamma for 24 hrs followed by compound addition and measured after 24 hrs by Ehrlich's reagent based analysis; assay type: functional, cell-based; conditions: dose 50-100 nM
# [4] = tested on: PC-3; test: Inhibition of kynurenine production in human PC-3 cells pretreated with IFN-gamma for 24 hrs followed by compound addition and measured after 24 hrs by Ehrlich's reagent based analysis; assay type: functional, cell-based; conditions: dose 50-100 nM
# [5] = molecular target: Indoleamine 2,3-dioxygenase 1 (Homo sapiens) (UniProt P14902); test: Binding affinity to 6His-tagged recombinant IDO1 (unknown origin) assessed as binary complex formation by measuring half life by Biolayer Interferometry assay
# [6] = molecular target: T1, Protein cereblon/Indoleamine 2,3-dioxygenase 1; test: PROTAC activity at CRBN/IDO1 in human GBM43 cell assessed as induction of IDO1 degradation at 0.1 uM pretreated with IFN-gamma for 24 hrs followed by compound addition and measured after 24 hrs by Western blotting analysis (reference value: 100%); assay type: cell-based; procedure, shortened: as §1
# Target sequence in this assay (P14902 whole entry, looked up): as the sequence (P14902 whole entry, looked up) above
# Target sequence in this assay (Q96SW2 whole entry, looked up): as the sequence (Q96SW2 whole entry, looked up) above
# [7] = molecular target: T1, Protein cereblon/Indoleamine 2,3-dioxygenase 1; test: PROTAC activity at CRBN/IDO1 in human U87 cells assessed as induction of IDO1 degradation by measuring remaining activity at 25 nM pretreated with IFN-gamma for 24 hrs followed by compound addition and measured after 24 hrs by Western blotting analysis (reference value: 100%); assay type: cell-based
# Target sequence in this assay (P14902 whole entry, looked up): as the sequence (P14902 whole entry, looked up) above
# Target sequence in this assay (Q96SW2 whole entry, looked up): as the sequence (Q96SW2 whole entry, looked up) above
# [8] = Cmax in female C57BL/6J mouse brain at 50 mg/kg, ip by LC-MS/MS analysis; assay type: ADME, organism-based
# [9] = tested on: Kelly; test: Downregulation of ADO protein level in human Kelly cells at 1 uM incubated for 24 hrs by proteomics analysis; assay type: functional, cell-based
# [10] = molecular target: T1, Protein cereblon/Indoleamine 2,3-dioxygenase 1; test: PROTAC activity at CRBN/IDO1 in human U87 cells assessed as induction of IDO1 degradation by measuring remaining activity at 0.3 uM pretreated with IFN-gamma for 24 hrs followed by compound addition and measured after 24 hrs by Western blotting analysis (reference value: 100%); assay type: cell-based
# Procedure, shortened: (§2)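 U87 cells given an extended dose range of PROTAC for 24 h, then Western blot for IDO1. IFNγ-induced IDO1 levels normalised to untreated samples. n = 3 independent experiments; mean ± SEM.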
# Target sequence in this assay (P14902 whole entry, looked up): as the sequence (P14902 whole entry, looked up) above
# Target sequence in this assay (Q96SW2 whole entry, looked up): as the sequence (Q96SW2 whole entry, looked up) above
# [11] = molecular target: T1, Protein cereblon/Indoleamine 2,3-dioxygenase 1; test: PROTAC activity at CRBN/IDO1 in human U87 cells overexpressing GFP-fused IDO1 assessed as induction of IDO1 degradation pretreated with IFN-gamma for 24 hrs followed by compound addition and measured after 24 hrs by Western blotting analysis; assay type: cell-based; conditions: dose 50-100 nM
# Procedure, shortened: (§3)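 Cells had IDO1 induced with IFNγ, then were treated at the indicated concentrations for 24 h. Lines: PDX-6 and PDX-38 adult GBM PDX cells, U87 overexpressing GFP-fused IDO1, PC-3, KNS42, MDA-MB-231, SW-1990 and SKOV-3. Lysates probed for IDO1 and GAPDH by Western blot; representative of 3 separate replicates.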
# Target sequence in this assay (P14902 whole entry, looked up): as the sequence (P14902 whole entry, looked up) above
# Target sequence in this assay (Q96SW2 whole entry, looked up): as the sequence (Q96SW2 whole entry, looked up) above
# [12] = molecular target: T1, Protein cereblon/Indoleamine 2,3-dioxygenase 1; test: PROTAC activity at CRBN/IDO1 in human U87 cells assessed as induction of IDO1 degradation by measuring remaining activity at 0.03 uM pretreated with IFN-gamma for 24 hrs followed by compound addition and measured after 24 hrs by Western blotting analysis (reference value: 100%); assay type: cell-based; procedure, shortened: as §2
# Target sequence in this assay (P14902 whole entry, looked up): as the sequence (P14902 whole entry, looked up) above
# Target sequence in this assay (Q96SW2 whole entry, looked up): as the sequence (Q96SW2 whole entry, looked up) above
# [13] = tested on: Kelly; test: Downregulation of EPHX2 protein level in human Kelly cells at 1 uM incubated for 24 hrs by proteomics analysis; assay type: functional, cell-based
# [14] = molecular target: T1, Protein cereblon/Indoleamine 2,3-dioxygenase 1; test: (§4) PROTAC activity at CRBN/N-terminal HiBiT-tagged IDO1 (unknown origin) transfected in human U87 cells assessed as induction of IDO1 degradation pretreated with IFN-gamma for 24 hrs followed by compound addition and measured after 24 hrs by Nano-Glo HiBiT assay; assay type: cell-based
# Procedure, shortened: (§5)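 U87 cells carrying HiBiT knocked in by CRISPR/Cas9 at the IDO1 N-terminus, treated for 24 h. Degradation read as loss of luminescence. DC50 fitted from the lowest concentration up to maximal degradation, excluding hook-effect points; triplicate mean ± SD.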
# Target sequence in this assay (P14902 whole entry): as the sequence (P14902 whole entry, looked up) above
# Target sequence in this assay (Q96SW2 whole entry): as the sequence (Q96SW2 whole entry, looked up) above
# [15] = molecular target: T1, Protein cereblon/Indoleamine 2,3-dioxygenase 1; test: PROTAC activity at CRBN/IDO1 in human SK-OV-3 cells assessed as induction of IDO1 degradation pretreated with IFN-gamma for 24 hrs followed by compound addition and measured after 24 hrs by Western blotting analysis; assay type: cell-based; conditions: dose 50-100 nM; procedure, shortened: as §3
# [16] = molecular target: T1, Protein cereblon/Indoleamine 2,3-dioxygenase 1; test: PROTAC activity at CRBN/IDO1 in human GBM43 cell assessed as induction of IDO1 degradation at 10 uM pretreated with IFN-gamma for 24 hrs followed by compound addition and measured after 24 hrs by Western blotting analysis (reference value: 100%); assay type: cell-based; procedure, shortened: as §1
# [17] = tested on: Kelly; test: Downregulation of CDK8 protein level in human Kelly cells at 1 uM incubated for 24 hrs by proteomics analysis; assay type: functional, cell-based
# [18] = molecular target: T1, Protein cereblon/Indoleamine 2,3-dioxygenase 1; test: PROTAC activity at CRBN/IDO1 in human U87 cells assessed as induction of IDO1 degradation by measuring remaining activity at 1 uM pretreated with IFN-gamma for 24 hrs followed by compound addition and measured after 24 hrs by Western blotting analysis (reference value: 100%); assay type: cell-based; procedure, shortened: as §2
# [19] = molecular target: T1, Protein cereblon/Indoleamine 2,3-dioxygenase 1; test: PROTAC activity at CRBN/IDO1 in human U87 cells assessed as induction of IDO1 degradation by measuring remaining activity at 100 nM pretreated with IFN-gamma for 24 hrs followed by compound addition and measured after 2 hrs by Western blotting analysis (reference value: 100%); assay type: cell-based
# Procedure, shortened: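 U87 cells under single continuous PROTAC treatment (50 and 100 nM), sampled at multiple time points up to 72 h. IDO1 assessed by Western blot.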
# [20] = molecular target: T1, Protein cereblon/Indoleamine 2,3-dioxygenase 1; test: as §4, with “degradation by measuring maximum efficacy” for “degradation”, “assay relative to control” for “assay”; assay type: cell-based; procedure, shortened: as §5
# [21] = molecular target: T1, Protein cereblon/Indoleamine 2,3-dioxygenase 1; test: PROTAC activity at CRBN/IDO1 in human U87 cells assessed as induction of IDO1 degradation by measuring remaining activity at 100 nM pretreated with IFN-gamma for 24 hrs followed by compound addition and measured after 24 hrs by Western blotting analysis (reference value: 100%); assay type: cell-based
# [22] = tested on: KNS-42; test: Inhibition of kynurenine production in human KNS-42 cells pretreated with IFN-gamma for 24 hrs followed by compound addition and measured after 24 hrs by Ehrlich's reagent based analysis; assay type: functional, cell-based; conditions: dose 50-100 nM
# [23] = tested on: PDX-6; test: Inhibition of kynurenine production in human PDX-6 cells pretreated with IFN-gamma for 24 hrs followed by compound addition and measured after 24 hrs by Ehrlich's reagent based analysis; assay type: functional, cell-based; conditions: dose 50-100 nM
# [24] = molecular target: T1, Protein cereblon/Indoleamine 2,3-dioxygenase 1; test: PROTAC activity at CRBN/IDO1 in human U87 cells assessed as induction of IDO1 degradation at 50 to 100 nM pretreated with compound for 24 hrs followed by compound washout and measured upto 48 hrs by Western blotting analysis; assay type: cell-based; conditions: dose 50-100 nM
# Procedure, shortened: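 U87 cells given a 24 h PROTAC pulse, then cultured without compound for up to 48 h after washout. IDO1 assessed by Western blot.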
# Indoleamine 2,3-dioxygenase 1 (Homo sapiens), sequence (P14902 whole entry, looked up): as the sequence (P14902 whole entry, looked up) above
smiles,measurement,setting,value
C[C@@H](C(=O)Nc1cccc(OC2CCN(C(=O)CN3CCC(N4CCN(c5ccc6c(c5)C(=O)N(C5CCC(=O)NC5=O)C6=O)CC4)CC3)CC2)c1)[C@H]1CC[C@@H](c2ccnc3ccc(F)cc32)CC1 (some centres undefined),inhibition,[1],Dose-dependent-effect
same,Activity,[2],47%
same,inhibition,[3],Dose-dependent-effect
same,inhibition,[4],Dose-dependent-effect
same,T1/2,[5],38.6 s
same,Activity,[6],13%
same,Activity,[7],35%
same,Cmax,[8],0.1 µM
same,Activity,[9],Active
same,Activity,[10],20%
same,Activity,[11],Dose-dependent-effect
same,Activity,[12],27%
same,Activity,[13],Active
same,DC50,[14],4.5 nM
same,Activity,[15],Dose-dependent-effect
same,Activity,[16],87%
same,Activity,[17],Active
same,Activity,[18],35%
same,Activity,[19],86%
same,Emax,[20],63%
same,Activity,[21],24%
same,inhibition,[22],Dose-dependent-effect
same,inhibition,[23],Dose-dependent-effect
same,Activity,[24],Active
